Bioassay records: PubChem BioAssay, The Scripps Research Institute Molecular Screening Center
Most compounds without a hit are left out; they make up all but 0.55% or so of the library.
OXTR agonist = agonists of human oxytocin receptor. activation, % at 3 µM. AID 2435. CHO-OTR cells, Fluo-8 calcium fluorescence; normalized: DMSO 0%, oxytocin 100%. 320,000 compounds, 0.32% hits;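 active means activation above the mean of all tested compounds plus 3 SD, cutoff set per screening run, cut at about 20% in these data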;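 further: peak over basal fluorescence ratio from a 100 s FLIPR kinetic read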
zfTRPN1 agonist = zebrafish TRPN1 (NompC) channel agonism; HEK293 zebrafish TRPN1-YFP, Fluo-8 calcium fluorescence; 100% = response to 87 µM carbachol; AID 1424; activation, % at 3 µM; 220,000 compounds, 0.18% hits;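 active means activation above its plate's cutoff, the mean activation of test wells on that plate plus 3 SD, cut at about 19% in these data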;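 further: 0% = DMSO alone and 100% = 87 µM carbachol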
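Assay system: Zebrafish TRPN1-YFP in HEK293 cells | Incubation: Dye loading 1 h at 37 °C, then 30 min room temperature | Measured by: Kinetic Fluo-8 fluorescence, ex 470-495, em 515-575 nm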
V1aR counter = activates human V1a receptor in oxytocin agonist counter-screen; activation, % at 3 µM; CHO-V1R cells, Fluo-8 calcium fluorescence, agonist mode; 0% DMSO, 100% 3 nM vasopressin; 320,000 compounds, 0.25% hits; P37288;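 active means activation above the mean activation of all tested compounds plus 3 SD, per screening run, cut at about 20% in these data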;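 further: signal is peak over basal fluorescence ratio across a 100 second FLIPR read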
TRPML3 agonist = agonists of human TRPML3 channel; Q8TDD5; HEK293 TRPML3-YFP, Fluo-8 calcium fluorescence; 100% = the carbachol control signal; activation, % at 3 µM; 220,000 compounds, 0.29% hits; AID 1448;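 active means activation above its plate's cutoff, the mean activation of the plate's test wells plus 3 SD, cut at about 12% in these data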;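 further: 0% = DMSO only wells and 100% = carbachol wells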
Target sequence (Q8TDD5 whole entry, looked up): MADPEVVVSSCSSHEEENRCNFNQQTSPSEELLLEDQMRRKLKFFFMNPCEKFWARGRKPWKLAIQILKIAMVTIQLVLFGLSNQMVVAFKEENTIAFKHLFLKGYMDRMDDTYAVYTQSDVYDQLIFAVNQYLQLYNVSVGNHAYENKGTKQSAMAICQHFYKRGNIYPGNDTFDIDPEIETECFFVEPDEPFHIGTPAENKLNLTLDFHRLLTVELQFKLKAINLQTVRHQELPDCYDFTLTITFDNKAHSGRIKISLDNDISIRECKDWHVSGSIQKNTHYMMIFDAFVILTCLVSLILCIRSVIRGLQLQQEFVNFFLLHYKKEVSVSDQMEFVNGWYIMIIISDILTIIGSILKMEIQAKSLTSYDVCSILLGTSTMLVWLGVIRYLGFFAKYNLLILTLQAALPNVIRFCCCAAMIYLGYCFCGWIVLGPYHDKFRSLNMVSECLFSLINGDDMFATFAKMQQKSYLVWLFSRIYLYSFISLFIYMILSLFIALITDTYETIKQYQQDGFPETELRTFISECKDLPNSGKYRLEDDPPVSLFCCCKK
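Test system – HEK293 line with stable expression of human TRPML3-YFP channel · Control set – carbachol 87 µM final as high control (100%), DMSO as low control (0%) · Signal – Fluo-8 calcium dye fluorescence, ex 470-495, em 515-575 nm · Incubation – 1-h 37 °C dye load, 5-s basal, 120-s post-compound reads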
OXTR potentiator = human OXTR potentiation; P30559; CHO-OTR cells, Fluo-8 calcium fluorescence, potentiator mode; 0% = oxytocin EC15, 100% = EC100; activation, % at 3 µM; 320,000 compounds, 0.061% hits; AID 2445;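 active means activation above that plate's cutoff, the mean activation of tested compounds plus 3 SD, cut at about 6.6% in these data, passing the limit was not always enough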;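 further: 100% uses oxytocin at 75 nM as the full agonist control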
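test system = CHO-OTR cells, human receptor | compound = single-point 3.0 µM | schedule = 6 min compound pre-incubation at room temperature, 100 s kinetic read | signal = Fluo-8 no-wash calcium dye fluorescence, excitation 470-495 nm, emission 515-575 nm | repeats = single well per compound, singlicate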
* = called active by the depositor; nt = no result shown.

SMILES	OXTR agonist	zfTRPN1 agonist	V1aR counter	TRPML3 agonist	OXTR potentiator
O=C(CN1c2ccccc2S(=O)(=O)c2ccccc21)NCc1ccc(F)cc1	4.8	nt	9.0	nt	-9.8
CN(C)c1ccc(/C=C/C(=O)c2ccc3c(c2)OCO3)cc1	75.1*	nt	77.0*	nt	-11.9
O=[N+]([O-])c1ccc(NC(=S)NCCc2ccccc2)cc1	9.9	19.0*	7.5	12.4*	-18.2
CCCCn1c(N)c(Br)c(=O)[nH]c1=O	-0.5	1.0	1.2	0.2	-15.8
CCN1CCN(c2c(/C=C3\SC(=S)N(Cc4ccco4)C3=O)c(C)c(C#N)c(=O)n2C)CC1	14.4	2.4	20.3*	3.6	-10.0
O=C1N/C(=N\S(=O)(=O)c2ccccc2)S/C1=C\c1cc([N+](=O)[O-])ccc1O	25.4*	nt	20.4*	nt	-16.8
N#C/C(=C/c1ccc(N2CCCCC2)o1)C(=O)Nc1ccc2ccccc2c1	nt	39.6*	nt	21.7*	nt
CC(C)CCc1noc(CN2CCN(c3ccc(Cl)cn3)CC2)n1	-1.1	-0.5	0.3	1.2	-6.3
CN1CCS/C1=C\C=C1/SC(=S)N(CC(=O)O)C1=O	nt	30.8*	nt	9.9	nt
Nc1ccc2nc(CCc3ccccc3)[nH]c2c1	-0.3	0.7	1.0	0.7	-3.6
N#CC1=C(N)OC2=C(CC/C2=C\c2ccccc2)C1c1ccccc1 (configuration not stated)	28.0*	7.3	26.0*	2.8	-19.0
CC(C(=O)Nc1ccc2c(c1)OCCO2)c1ccc([N+](=O)[O-])cc1 (configuration not stated)	44.5*	19.9*	42.8*	13.5*	-20.8
CC[C@@H](C(=O)[C@@H](C)[C@@H](O)[C@H](C)CCc1ccc(C)c(O)c1C(=O)O)[C@H]1O[C@](CC)([C@H]2CC[C@](O)(CC)[C@H](C)O2)C[C@@H]1C	32.0*	nt	42.0*	nt	-9.5
Cc1cccc(OCc2nn[nH]n2)c1C	0.6	nt	0.3	nt	4.1
COc1ccc(Cl)cc1NC(=O)C1CCN(C(=O)Nc2ccccc2)CC1	2.2	nt	1.5	nt	-2.5
O=C(NCCOc1ccccc1F)c1ccc2c(=O)n3c(nc2c1)CCC3	-0.7	nt	0.5	nt	-3.4
COc1cc(/C=C/C(=O)OCC(=O)c2ccc(OC(F)F)cc2)ccc1O	33.6*	nt	20.7*	nt	-10.1
CCC1(c2ccc(F)cc2)NC(=O)N(CC(=O)c2cc(C)n(C3CC3)c2C)C1=O (configuration not stated)	31.3*	nt	30.4*	nt	-22.3
CCCN1C(=O)/C(=C/c2ccc(N3CCOCC3)cc2)NC1=S	24.9*	24.4*	31.0*	12.2*	-34.7
Cc1ccc(S(=O)(=O)c2cc3c(=O)n4ccccc4nc3n(C3CCCCC3)c2=N)cc1	0.5	nt	1.2	nt	0.4
COCc1ccc(CN2CCC(C(=O)Nc3cccc(-c4cccc(Cl)c4)c3)CC2)o1	23.4*	nt	28.0*	nt	-15.8
COC(=O)c1ccccc1NC(=O)[C@@H]1CCC(=O)N1C1OC(=O)c2c1ccc(OC)c2OC (some centres not stated)	-0.8	nt	1.5	nt	0.0
COc1cc(/C=C2\SC(=S)N(C(C(=O)O)c3ccccc3)C2=O)ccc1O (configuration not stated)	33.1*	40.3*	49.0*	27.1*	-11.6
O=[N+]([O-])c1ccc(/C=C/C2=NN(c3ccccc3)C(c3ccco3)C2)cc1 (configuration not stated)	33.6*	6.4	26.8*	1.8	-10.5
O=C(CSC1=NS(=O)(=O)c2cc(F)ccc2N1)NCc1ccccc1	-0.4	nt	-0.2	nt	-1.1
SMILES	OXTR agonist	zfTRPN1 agonist	V1aR counter	TRPML3 agonist	OXTR potentiator
FC(F)(F)c1cnc(NNC(=S)Nc2ccc(Cl)cc2)c(Cl)c1	14.9	26.2*	11.4	18.2*	-4.7
COC(=O)c1ccc(CN(c2ccccc2Cl)S(C)(=O)=O)cc1	-0.6	-2.3	1.3	0.1	-7.8
O=C(/C=C/c1cccc(O)c1)c1cccnc1	1.1	1.0	0.9	3.6	-1.6
O=C(c1ccc(NS(=O)(=O)c2ccc3[nH]c(=O)[nH]c3c2)cc1)N1CCN(c2ccccc2)CC1	0.1	nt	0.6	nt	-6.0
COc1nc(C)cc(C)c1S(=O)(=O)c1ccccc1C	-2.2	nt	-1.2	nt	-5.3
COC/C=C/C1=CC2=CC(=O)C(C)(OC(=O)c3cnc4ccccc4n3)C(=O)C2=CN1c1cccc(C#N)c1 (configuration not stated)	-1.2	nt	-0.1	nt	0.2
O=C(COC(=O)c1cccc([N+](=O)[O-])c1)c1ccc2c(c1)OCO2	-0.3	nt	0.5	nt	-3.6
Nc1cccc(N2C(=O)c3cccc4c(N)ccc(c34)C2=O)c1	27.6*	nt	46.9*	nt	-12.0
CC(=O)N1C(=O)C(=C2C=C(C)OC(C)=C2)c2ccccc21	-1.6	26.1*	-1.7	-0.3	1.6
O=C1N/C(=N\S(=O)(=O)Cc2ccccc2)S/C1=C/c1cc([N+](=O)[O-])ccc1O	43.1*	63.8*	62.6*	31.0*	-13.5
COc1cccc(NC(=O)C2Cc3ccccc3CN2C(=O)c2ccco2)c1 (configuration not stated)	-0.3	nt	-1.2	nt	-8.5
Cc1onc(-c2ccccc2)c1C(=O)NNC(=S)NC(=O)c1ccc2c(c1)OCO2	27.2*	23.2*	53.0*	23.1*	-18.9
CC[n+]1c(/C=C(\C)OC)sc2ccccc21	nt	-1.6	nt	0.6	nt
COc1ccc(C(=O)/C=C/c2ccc(N(C)C)cc2)c(OC)c1	135.2*	43.9*	153.8*	20.0*	-23.2
N#C/C(=C/c1ccc(-c2ccc(S(N)(=O)=O)cc2)o1)C(=O)Nc1ccccc1	3.2	3.5	2.0	0.2	-7.7
CCN(CC)c1ccc(/C=C/C(=O)C2C(=O)C=C(C)OC2=O)cc1 (configuration not stated)	158.1*	34.8*	141.3*	16.2*	-29.3
O=C1c2cccc3c(O)ccc(c23)C(=O)N1c1ccc(Cl)cc1	186.2*	nt	183.7*	nt	-26.9
CC(C)c1c(C(=O)N/N=C/c2ccoc2)nnn1-c1nonc1N	2.7	nt	1.4	nt	-10.5
N#C/C(=C/c1ccncc1)c1nc2ccccc2s1	26.8*	33.6*	55.2*	19.3*	-6.1
CCOC(=O)Nc1ccc2c(c1)N(C(=O)CCN(CC)CC)c1ccccc1S2=O (configuration not stated)	0.0	nt	-0.5	nt	-3.1
CCCCNC(=S)NC(=O)c1ccc([N+](=O)[O-])cc1	-2.6	-2.9	-1.1	0.0	-9.2
O=C(OCCN1C(=O)c2cccc3c(N4CCOCC4)ccc(c23)C1=O)c1ccc(Cl)cc1Cl	14.0	6.6	9.2	4.3	-5.0
CCCCn1c(=O)[nH]c2nc3cc(N)ccc3nc2c1=O	50.2*	41.6*	29.8*	29.5*	-12.2
O=C(COC(=O)c1ccc(O)cc1O)NC1CC1	1.5	nt	2.6	nt	-2.3
CCOc1ccc(NS(=O)(=O)c2ccc(C(=O)NCc3ccccn3)cc2)cc1	30.9*	nt	26.9*	nt	-18.8
